Data on nine molecules can be found in ChEMBL document CHEMBL2086277, “Pyridonepezils, new dual AChE inhibitors as potential drugs for the treatment of Alzheimer's disease: synthesis, biological assessment, and molecular modeling” (Eur J Med Chem, 2012).

Data set [1] concerns the target T1, Acetylcholinesterase (Homo sapiens, UniProt P22303). The experiment in a line: Inhibition of human erythrocyte AChE using acetylthiocholine as substrate by Ellman method.
Data set [2] can be described thus: Permeability of the compound in PBS/ethanol at 1 mg/ml after 4 hrs by PAMPA. It is filed as ADME. Conditions: for Papp at 4 h, 1 mg/ml: PAMPA, read-out: permeability. The method, boiled down: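 PAMPA-BBB: permeability (Pe) measured through a porcine brain lipid extract membrane, using PBS:EtOH (70:30) as the medium. The assay was validated against 15 commercial drugs by correlating measured with reported Pe values. Data are mean ± SD of three independent experiments.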

The target in data set [3] is Cholinesterase (Homo sapiens, UniProt P06276). The experiment in a line: Inhibition of human serum BChE using butyrylthiocholine as substrate by Ellman method. The method, boiled down:
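IC50 is the concentration giving 50% inhibition of human BuChE, reported as mean ± SEM of three independent experiments.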
A general note: DTNB colorimetry detects thiols as they appear.

The target of data set [4] is T1, Acetylcholinesterase. Kind of data set: Ratio of donepezil IC50 to compound IC50 for human erythrocyte AChE using acetylthiocholine as substrate by Ellman method.
Data set [5] deals with Cholinesterase (Equus caballus, UniProt P81908). Kind of data set: Inhibition of equine BChE.

Some results are limits rather than exact numbers.

In general, IC50 refers to the concentration needed to halve the response being measured. The low end stands for greater potency, the high end for weaker potency.

Sequence of Cholinesterase (Homo sapiens, UniProt P06276) (P06276 whole entry): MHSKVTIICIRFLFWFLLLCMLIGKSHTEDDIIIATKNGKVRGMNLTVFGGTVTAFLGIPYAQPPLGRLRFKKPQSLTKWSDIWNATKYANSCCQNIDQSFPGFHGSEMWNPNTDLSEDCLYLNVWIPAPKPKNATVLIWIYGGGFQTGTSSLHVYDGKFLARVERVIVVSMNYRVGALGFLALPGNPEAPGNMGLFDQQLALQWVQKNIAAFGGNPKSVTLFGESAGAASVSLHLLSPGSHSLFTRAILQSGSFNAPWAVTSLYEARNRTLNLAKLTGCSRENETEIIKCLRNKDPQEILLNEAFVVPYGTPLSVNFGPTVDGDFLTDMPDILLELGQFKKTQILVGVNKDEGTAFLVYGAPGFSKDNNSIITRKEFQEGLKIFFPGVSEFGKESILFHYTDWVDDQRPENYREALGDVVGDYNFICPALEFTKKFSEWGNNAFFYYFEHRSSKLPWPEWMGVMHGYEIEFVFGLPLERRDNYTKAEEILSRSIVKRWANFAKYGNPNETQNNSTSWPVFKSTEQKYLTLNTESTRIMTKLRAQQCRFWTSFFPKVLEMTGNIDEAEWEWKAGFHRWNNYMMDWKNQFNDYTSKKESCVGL
T1 sequence (P22303 whole entry): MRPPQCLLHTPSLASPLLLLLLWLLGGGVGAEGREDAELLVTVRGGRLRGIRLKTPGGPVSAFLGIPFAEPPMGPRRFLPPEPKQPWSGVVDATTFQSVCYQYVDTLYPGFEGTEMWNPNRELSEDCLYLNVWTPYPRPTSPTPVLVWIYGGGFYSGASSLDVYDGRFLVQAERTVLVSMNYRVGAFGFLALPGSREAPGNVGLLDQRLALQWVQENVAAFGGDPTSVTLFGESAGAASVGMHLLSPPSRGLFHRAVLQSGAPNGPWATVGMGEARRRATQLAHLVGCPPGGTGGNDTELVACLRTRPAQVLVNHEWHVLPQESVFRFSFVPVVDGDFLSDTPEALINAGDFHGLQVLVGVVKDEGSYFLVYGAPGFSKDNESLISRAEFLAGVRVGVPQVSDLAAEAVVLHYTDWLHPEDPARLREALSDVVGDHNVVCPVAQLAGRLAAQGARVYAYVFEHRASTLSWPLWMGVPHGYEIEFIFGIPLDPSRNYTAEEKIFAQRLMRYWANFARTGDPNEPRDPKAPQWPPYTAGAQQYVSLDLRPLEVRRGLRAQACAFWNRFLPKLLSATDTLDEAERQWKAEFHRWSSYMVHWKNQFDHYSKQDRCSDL
Sequence of Cholinesterase (Equus caballus, UniProt P81908) (P81908 whole entry): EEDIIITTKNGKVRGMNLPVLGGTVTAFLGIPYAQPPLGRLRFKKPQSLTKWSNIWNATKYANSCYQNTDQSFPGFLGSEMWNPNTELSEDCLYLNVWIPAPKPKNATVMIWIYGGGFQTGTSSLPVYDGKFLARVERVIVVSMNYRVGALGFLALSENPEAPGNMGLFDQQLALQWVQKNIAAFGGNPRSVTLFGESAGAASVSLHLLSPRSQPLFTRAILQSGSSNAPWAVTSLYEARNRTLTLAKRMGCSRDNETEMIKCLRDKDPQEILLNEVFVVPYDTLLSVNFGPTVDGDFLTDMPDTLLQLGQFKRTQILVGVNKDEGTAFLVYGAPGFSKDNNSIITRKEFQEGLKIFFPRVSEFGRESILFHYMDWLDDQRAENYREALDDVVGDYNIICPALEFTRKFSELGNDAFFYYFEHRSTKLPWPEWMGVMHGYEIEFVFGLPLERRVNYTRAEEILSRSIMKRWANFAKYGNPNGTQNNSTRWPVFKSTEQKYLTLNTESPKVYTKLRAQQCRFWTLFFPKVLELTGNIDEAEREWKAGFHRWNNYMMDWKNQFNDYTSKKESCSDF

With `N#Cc1cc(C#N)c(NCCCCC2CCN(Cc3ccccc3)CC2)nc1N`, the IC50 against Acetylcholinesterase [1] stood at 70 nM; against Cholinesterase [3], 1700 nM. Moreover, in data set [2], the Papp at 4 h, 1 mg/ml was determined as 21.2 ×10⁻⁶ cm/s.

For `N#Cc1cc(C#N)c(NCCCC2CCN(Cc3ccccc3)CC2)nc1N`, the IC50 on Acetylcholinesterase [1] worked out at 9.4 nM; at Cholinesterase [3], 6600 nM. Further, in data set [2], the Papp at 4 h, 1 mg/ml turned out to be 20.8 ×10⁻⁶ cm/s. Moreover, the Ratio IC50 on Acetylcholinesterase [4] was 1.4.

For the molecule `N#Cc1cc(C#N)c(NC2CCN(Cc3ccccc3)CC2)nc1N`, the IC50 was 3100 nM on Acetylcholinesterase [1] and more than 10000 nM against Cholinesterase [3]. For the same molecule, the Papp at 4 h, 1 mg/ml in data set [2] is 17 ×10⁻⁶ cm/s.

Consider `N#Cc1c(N)nc(NC2CCN(Cc3ccccc3)CC2)c(C#N)c1-c1ccccc1`, for which the figures for the IC50 against Acetylcholinesterase [1] and on Cholinesterase [3] were 8800 nM and more than 10000 nM, respectively. Besides, the permeability entry in data set [2] (pampa, 4 h) is “ND(Insoluble)”.

As for `N#Cc1c(N)nc(NCCC2CCN(Cc3ccccc3)CC2)c(C#N)c1-c1ccccc1`, the IC50 was 390 nM against Acetylcholinesterase [1] and 670 nM at Cholinesterase [3]. For the same molecule, the Papp at 4 h, 1 mg/ml in data set [2] came out at 34 ×10⁻⁶ cm/s.

`N#Cc1cc(C#N)c(NCCC2CCN(Cc3ccccc3)CC2)nc1N`: the IC50 worked out at 220 nM at Acetylcholinesterase [1] and 260 nM against Cholinesterase [3]. For the same molecule, the Papp at 4 h, 1 mg/ml in data set [2] was determined as 14.4 ×10⁻⁶ cm/s.

For the molecule `N#Cc1c(N)nc(NCCCCC2CCN(Cc3ccccc3)CC2)c(C#N)c1-c1ccccc1`, the IC50 on Acetylcholinesterase [1] came out at 120 nM; at Cholinesterase [3], 580 nM. In addition, the Papp at 4 h, 1 mg/ml in data set [2] amounted to 25.7 ×10⁻⁶ cm/s.

With `N#Cc1cc(C#N)c(N2CCCC2)nc1N`, the IC50 on Cholinesterase [5] was more than 10000 nM.

As for `N#Cc1c(N)nc(NCCCC2CCN(Cc3ccccc3)CC2)c(C#N)c1-c1ccccc1`, the IC50 against Acetylcholinesterase [1] was 240 nM; against Cholinesterase [3] it was 1500 nM. Further, the Papp at 4 h, 1 mg/ml in data set [2] turned out to be 31.6 ×10⁻⁶ cm/s.
